How the values were obtained:
[1] = Selectivity index for the difference between the IC50 values in the aggregation and contraction assay; format: functional
Method in brief: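 Index compares IC₅₀ values from U-46619-induced rabbit aorta contraction with those from rabbit platelet-rich plasma aggregation. For aggregation, citrated carotid blood from male New Zealand rabbits (2.0–2.5 kg) gave PRP. PRP was pre-warmed 2 min at 37 °C, given compound for 2 min, then U-46619, with turbidimetric read-out. Each IC₅₀ is mean ± SEM by regression, from three dose groups of four preparations.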

[2] = species: Rattus norvegicus; assay: Inhibition of U-46619 (3x10E-8 M) induced contraction in rat thoracic aorta; format: functional, organism-based
Method in brief: (§1)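 Aortic rings were held under 1.0 g resting tension and gassed with 95% O₂/5% CO₂. After 1 h equilibration, 3×10⁻⁸ M U-46619 was added; once tension stabilised, compound was added cumulatively. The concentration giving 50% relaxation of the maximal U-46619 tension was derived by regression. Values are mean ± SEM from three dose groups of four preparations.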

[3] = species: Homo sapiens; assay: Effect on TXB2 formation of human platelets; format: functional, organism-based
Method in brief: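 Washed human platelets were sonicated in 50 mM phosphate buffer (pH 7.4) with 1 mM EDTA. They were preincubated with compound and 1 mM GSH for 5 min at 37 °C, then given [1-¹⁴C]arachidonic acid for 5 min. Eicosanoids were extracted and separated by TLC, and TXB₂ radioactivity was counted. IC₅₀ was derived by regression.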

[4] = species: Oryctolagus cuniculus; assay: Displacement of specific binding of [3H]SQ-29,548 to rabbit gel-filtered platelets; format: functional
[5] = species: Oryctolagus cuniculus; assay: Compound was tested for agonist activity on rabbit aorta; format: functional
Method in brief: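 Rabbit aortic strips were exposed to compound alone at 10⁻⁵ M to test for partial agonism. Tension is expressed relative to the response to 40 mM KCl, which is set at 100.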

[6] = tested on: Thromboxane A2 receptor (Oryctolagus cuniculus); assay: Selectivity index for the TXA2 t-receptor was the difference between the IC50 values in the aggregation and contraction assay
[7] = species: Oryctolagus cuniculus; assay: Compound was tested for agonist activity on rabbit PRP; format: functional
Method in brief: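 Rabbit platelet-rich plasma was exposed to compound alone at 10⁻⁴ M to test for partial agonism. Response is expressed relative to the response to 0.1 μM U-46619, which is set at 100.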

[8] = species: Rattus norvegicus; assay: Compound was tested for the inhibition U-46619 (3 x10 E -8 M) induced contraction against in rat thoracic aorta; format: functional, organism-based; method in brief: as §1
[9] = Rattus norvegicus, Thoracic aorta

| IC50 [2, 9] [µM] | SMILES | also measured |
| --- | --- | --- |
| 0.0053 | CC(C)c1ccc2c(CCCCNS(=O)(=O)c3ccc(Cl)cc3)cc(C(=O)O)c-2cc1 | Selectivity index [1]: > 667 |
| 120 | Cc1cc(S(=O)(=O)NCCc2ccc(OCC(=O)O)cc2)c2cc(C(C)C)cccc1-2 |  |
| 84 | Cc1cc(S(=O)(=O)NCCc2ccc(OCC(=O)O)cc2)c2ccc(C(C)C)ccc1-2 |  |
| 21 | O=C(O)c1cc(CCNS(=O)(=O)c2ccccc2)c2cccccc1-2 |  |
| 0.0009 | CC(C)c1ccc2c(CCCCNS(=O)(=O)c3ccc(Cl)cc3)cc(S(=O)(=O)[O-])c-2cc1.[Na+] | IC50 [3]: > 100 µM; IC50 [4]: 0.014 µM; Agonist activity [5]: 0; Selectivity index [6]: 378; Agonist activity [7]: 0 |
| 190 | Cc1cc(S(=O)(=O)NCCc2ccc(OCC(=O)O)cc2)c2cccccc1-2 |  |
| 77 | CCCc1cc(S(=O)(=O)NCCc2ccc(OCC(=O)O)cc2)c2cccccc1-2 |  |
| 0.93 | CC(C)c1cccc2c(CCCCCCCNS(=O)(=O)c3ccccc3)cc(C(=O)O)c-2c1 |  |
| 1.6 | CC(C)c1ccc2c(CCCCNS(=O)(=O)c3cccc(C(F)(F)F)c3)cc(C(=O)O)c-2cc1 |  |
| 1.5 | O=C(O)COc1ccc(CCNS(=O)(=O)c2ccccc2)cc1 [SULOTROBAN] | Selectivity index [1]: 5 |
| 7.4 | CC(C)c1cccc2c(CCCNS(=O)(=O)c3ccccc3)cc(C(=O)O)c-2c1 |  |
| 60 | CC(C)c1ccc2c(CCNS(=O)(=O)c3ccccc3)cc(C(=O)O)c-2cc1 |  |
| 19 | CCCCc1cc(S(=O)(=O)NCCc2ccc(OCC(=O)O)cc2)c2ccc(C(C)C)ccc1-2 |  |
| 3.1 | CC(C)c1cccc2c(CCCCNS(=O)(=O)c3ccccc3)cc(C(=O)O)c-2c1 |  |
| 50 | CCCc1cc(S(=O)(=O)NCCc2ccc(OCC(=O)O)cc2)c2ccc(C(C)C)ccc1-2 |  |
| 65 | CCc1cc(S(=O)(=O)NCCc2ccc(OCC(=O)O)cc2)c2ccc(C(C)C)ccc1-2 |  |
| 110 | CCc1cc(S(=O)(=O)NCCc2ccc(OCC(=O)O)cc2)c2ccccc(OC)c1-2 |  |
| 56 | CCc1cc(S(=O)(=O)NCCc2ccc(OCC(=O)O)cc2)c2cccccc1-2 |  |
|  | CC(C)c1ccc2c(CC/C=C/CCNS(=O)(=O)c3ccccc3)cc(C(=O)O)c-2cc1 (stereo in doubt; 40) | IC50 [2]: 0.46 µM |
| 0.14 | CC(C)c1ccc2c(C(=O)O)cc(-c3cccc(CCNS(=O)(=O)c4ccccc4)c3)c-2cc1 |  |
| 0.14 | O=C(O)c1cc(CCCCCCNS(=O)(=O)c2ccccc2)c2cccccc1-2 |  |
| 15 | CC(C)c1cccc2c(CCNS(=O)(=O)c3ccccc3)cc(C(=O)O)c-2c1 |  |
| 55 | CCCCc1cc(S(=O)(=O)NCCc2ccc(OCC(=O)O)cc2)c2cccccc1-2 |  |
| 0.57 | O=C(O)c1cc(CCCCNS(=O)(=O)c2ccccc2)c2cccccc1-2 |  |

| IC50 [2, 9] [µM] | SMILES | also measured |
| --- | --- | --- |
| 4.8 | O=C(O)c1cc(CCCNS(=O)(=O)c2ccccc2)c2cccccc1-2 |  |
| 4.8 | CC(C)c1ccc2c(CCCNS(=O)(=O)c3ccccc3)cc(C(=O)O)c-2cc1 |  |
| 120 | CCc1cc(S(=O)(=O)NCCc2ccc(OCC(=O)O)cc2)c2cc(C(C)C)ccc(OC)c1-2 |  |
| 0.84 | O=C(O)c1cc(CCCCCNS(=O)(=O)c2ccccc2)c2cccccc1-2 |  |
| 32 | CCCCc1cc(S(=O)(=O)NCCc2ccc(OCC(=O)O)cc2)c2cc(C(C)C)cccc1-2 |  |
| 190 | COc1ccccc2c(S(=O)(=O)NCCc3ccc(OCC(=O)O)cc3)cc(C)c1-2 |  |
|  | COc1ccc(S(=O)(=O)NCCCCc2cc(S(=O)(=O)[O-])c3ccc(C(C)C)ccc2-3)cc1.[Na+] | IC50 [3]: > 100 µM; Agonist activity [5]: 0; IC50 [8]: 0.0032 µM; Selectivity index [6]: 660; Agonist activity [7]: 0 |
| 0.16 | COc1ccc(S(=O)(=O)NCCCCc2cc(C(=O)O)c3ccc(C(C)C)ccc2-3)cc1 | Agonist activity [5]: 0; Selectivity index [6]: > 233; Agonist activity [7]: 0 |
| 0.12 | CC(C)c1ccc2c(CCCCCNS(=O)(=O)c3ccccc3)cc(C(=O)O)c-2cc1 |  |
| 0.017 | CC(C)c1ccc2c(CCCCNS(=O)(=O)c3ccccc3)cc(S(=O)(=O)[O-])c-2cc1.[Na+] | Agonist activity [5]: 0; Selectivity index [6]: > 91; Agonist activity [7]: 0 |
| 1.1 | CC(C)c1ccc2c(CCCCNS(=O)(=O)c3ccc(F)cc3)cc(C(=O)O)c-2cc1 |  |
| 0.07 | CC(C)c1ccc2c(CCCCNS(=O)(=O)c3ccccc3)cc(C(=O)O)c-2cc1 | Selectivity index [1]: > 63 |
| 45 | CCCc1cc(S(=O)(=O)NCCc2ccc(OCC(=O)O)cc2)c2cc(C(C)C)cccc1-2 |  |
| 0.038 | O=C(O)c1cc(CCCCCCCCNS(=O)(=O)c2ccccc2)c2cccccc1-2 |  |
|  | CC(C)c1ccc2c(CC/C=C/CCNS(=O)(=O)c3ccccc3)cc(C(=O)O)c-2cc1 (stereo in doubt; 39) | IC50 [2]: 0.052 µM |
| 2.6 | CC(C)c1cccc2c(CCCCCNS(=O)(=O)c3ccccc3)cc(C(=O)O)c-2c1 |  |
| 25 | CC(C)c1ccc2c(C(C)C)cc(S(=O)(=O)NCCc3ccc(OCC(=O)O)cc3)c-2cc1 |  |
| 160 | CC(C)c1cc(S(=O)(=O)NCCc2ccc(OCC(=O)O)cc2)c2cccccc1-2 |  |
| 0.3 | CC(C)c1ccc2c(CCCCNS(=O)(=O)c3ccccc3)cc(CC(=O)O)c-2cc1 |  |
| 0.018 | O=C(O)c1cc(CCCCCCCNS(=O)(=O)c2ccccc2)c2cccccc1-2 |  |
| 0.92 | CC(C)c1cccc2c(CCCCCCNS(=O)(=O)c3ccccc3)cc(C(=O)O)c-2c1 |  |
| 21 | CC(C)c1ccc2c(/C=C/C(=O)O)cc(CCCCNS(=O)(=O)c3ccccc3)c-2cc1 |  |
| 0.12 | CC(C)c1ccc2c(CCCCCCCNS(=O)(=O)c3ccccc3)cc(C(=O)O)c-2cc1 |  |
| 56 | CCc1cc(S(=O)(=O)NCCc2ccc(OCC(=O)O)cc2)c2cc(C(C)C)cccc1-2 |  |

From ChEMBL document CHEMBL1126624, “Design, synthesis, and pharmacology of 3-substituted sodium azulene-1-sulfonates and related compounds: non-prostanoid thromboxane A2 receptor antagonists” (J Med Chem, 1993)
